Experimental data taken from ChEMBL document CHEMBL1914435, “Synthesis and evaluation of novel macrocyclic antifungal peptides” (2011).
Values after ≈ are worked out from the molar mass of the structure shown. Values belong to the molecule of their own block, whether it stands above or below them. Active and inactive are the calls of the source. The rule behind the calls is not given here. Starred links: 1 amine or outer side, 2 acyl side, 3 side chain; linkers in the order of their positions; H or OH if unused. Positions of bridges follow the written chain, without caps; N, C: chain ends. Non-standard residues stand in square brackets, D forms with d. Residues, ends and D or L forms follow the SMILES beside them. *: point of attachment. pTerphenylCO(4''-OnC5H11) = CCCCCOc1ccc(-c2ccc(-c3ccc(C(=O)*)cc3)cc2)cc1; hTyr = N[C@@H](CCc1ccc(O)cc1)C(=O)O; Ethylenediamine = C(CN[*:2])N[*:1]; Palmitoyl = CCCCCCCCCCCCCCCC(=O)*; Hyp = O=C(O)[C@@H]1C[C@@H](O)CN1; AllylGly = C=CC[C@H](N)C(=O)O; Orn = NCCC[C@H](N)C(=O)O; NHNH2 = NN*

Experiments:
Candida albicans [1] = assay: Antifungal activity against Candida albicans CBS 9975 after 24 hrs by broth microdilution method; assay type: functional; conditions: for MIC: CBS 9975, 24 h
Outline: (§1)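 Broth microdilution in YPD (1% yeast extract, 2% peptone, 1% dextrose). Compounds dissolved in water or 10% DMSO at 1 mg/mL, diluted fivefold in YPD, then serially twofold. CBS yeast isolates were grown on YPD agar for 24 h at 30 °C, then in YPD broth with shaking for 24 h. Inoculum was ~1.5 × 10³ cells/ml. Incubation at 30 °C. MIC read visually at 24 h as the lowest concentration giving full growth inhibition.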

Pichia kudriavzevii = assay: Antifungal activity against Candida krusei after 24 hrs by broth microdilution method; assay type: functional, organism-based; outline: as §1
Candida parapsilosis = assay: Antifungal activity against Candida parapsilosis after 24 hrs by broth microdilution method; assay type: functional, organism-based; outline: as §1
Nakaseomyces glabratus = assay: Antifungal activity against Candida glabrata after 24 hrs by broth microdilution method; assay type: functional, organism-based; outline: as §1
Candida dubliniensis = assay: Antifungal activity against Candida dubliniensis after 24 hrs by broth microdilution method; assay type: functional, organism-based; outline: as §1
Candida albicans [2] = assay: Antifungal activity against Candida albicans after 24 hrs by broth microdilution method; assay type: functional, organism-based; outline: as §1
Candida tropicalis = assay: Antifungal activity against Candida tropicalis after 24 hrs by broth microdilution method; assay type: functional, organism-based; outline: as §1
Candida albicans [3] = assay: Antifungal activity against Candida albicans CBS 9975 assessed as enlarged round cells with large vacuoles after 24 hrs by broth microdilution method; assay type: functional, organism-based
Candida albicans [4] = assay: Antifungal activity against Candida albicans CBS 9975 assessed as reduction in budding cells after 24 hrs by broth microdilution method; assay type: functional, organism-based
Candida albicans [5] = assay: Antifungal activity against Candida albicans CBS 9975 assessed as agglutinated enlarged round cells after 24 hrs by broth microdilution method; assay type: functional, organism-based
Candida albicans [6] = assay: Antifungal activity against Candida albicans CBS 9975 assessed as enlarged round cells with distorted cytoplasm after 24 hrs by broth microdilution method; assay type: functional, organism-based

Structure (SMILES): CCCCCOc1ccc(-c2ccc(-c3ccc(C(=O)N[C@H]4CCCC[C@@H](C(=O)O)NC(=O)[C@@H]5C[C@@H](O)CN5C(=O)[C@H](CCCN)NC(=O)[C@H](CCc5ccc(O)cc5)NC(=O)[C@@H]5C[C@@H](O)CN5C(=O)[C@H]([C@@H](C)O)NC4=O)cc3)cc2)cc1
MIC (Candida albicans [1]): > 100 µg/mL

Structure (SMILES): CCCCCOc1ccc(-c2ccc(-c3ccc(C(=O)N[C@H]4C/C=C\C[C@@H](CO)NC(=O)[C@@H]5C[C@@H](O)CN5C(=O)[C@H](CCCN)NC(=O)[C@H](CCc5ccc(O)cc5)NC(=O)[C@@H]5C[C@@H](O)CN5C(=O)[C@H]([C@@H](C)O)NC4=O)cc3)cc2)cc1
Activity (Candida albicans [1]): Dose-dependent effect | MIC (Candida albicans [1]): > 100 µg/mL

Structure (SMILES): CCCCCCCCCCCCCCCC(=O)N[C@H]1CSSC[C@@H](C(N)=O)NC(=O)[C@@H]2C[C@@H](O)CN2C(=O)[C@H](CCCN)NC(=O)[C@H](CCc2ccc(O)cc2)NC(=O)[C@@H]2C[C@@H](O)CN2C(=O)[C@H]([C@@H](C)O)NC1=O (Palmitoyl-CT[Hyp][hTyr][Orn][Hyp]C-NH2; disulfide 1-7)
MIC (Candida albicans [1]): > 100 µg/mL

Structure (SMILES): CCCCCCCCCCCCCCCC(=O)N[C@H]1C/C=C\C[C@@H](C(N)=O)NC(=O)[C@@H]2C[C@@H](O)CN2C(=O)[C@H](CCCN)NC(=O)[C@H](CCc2ccc(O)cc2)NC(=O)[C@@H]2C[C@@H](O)CN2C(=O)[C@H]([C@@H](C)O)NC1=O (Palmitoyl-[AllylGly]T[Hyp][hTyr][Orn][Hyp][AllylGly]-NH2; staple (Z) 1-7)
MIC (Candida albicans [1]): > 100 µg/mL

Structure (SMILES): CCCCCCCCCCCCCCCC(=O)N[C@H]1C/C=C\C[C@@H](C(=O)O)NC(=O)[C@@H]2C[C@@H](O)CN2C(=O)[C@H](CCCN)NC(=O)[C@H](CCc2ccc(O)cc2)NC(=O)[C@@H]2C[C@@H](O)CN2C(=O)[C@H]([C@@H](C)O)NC1=O (Palmitoyl-[AllylGly]T[Hyp][hTyr][Orn][Hyp][AllylGly]-OH; staple (Z) 1-7)
MIC (Candida albicans [1]): > 100 µg/mL

Structure (SMILES): CCCCCOc1ccc(-c2ccc(-c3ccc(C(=O)N[C@H]4CCCCNC(=O)[C@@H]5C[C@@H](O)CN5C(=O)[C@H](CCCN)NC(=O)[C@H](CCc5ccc(O)cc5)NC(=O)[C@@H]5C[C@@H](O)CN5C(=O)[C@H]([C@@H](C)O)NC4=O)cc3)cc2)cc1 ({pTerphenylCO(4''-OnC5H11)}-KT[Hyp][hTyr][Orn][Hyp]; lactam 1-C)
Activity (Pichia kudriavzevii): Active | Activity (Candida parapsilosis): Active | Activity (Nakaseomyces glabratus): Active | Activity (Candida dubliniensis): Active | Activity (Candida albicans [2]): Active | Activity (Candida tropicalis): Active | MIC (Candida albicans [1]): > 100 µg/mL

Structure (SMILES): CCCCCOc1ccc(-c2ccc(-c3ccc(C(=O)N[C@H]4C/C=C\C[C@@H](C(=O)NCCN)NC(=O)[C@@H]5C[C@@H](O)CN5C(=O)[C@H](CCCN)NC(=O)[C@H](CCc5ccc(O)cc5)NC(=O)[C@@H]5C[C@@H](O)CN5C(=O)[C@H]([C@@H](C)O)NC4=O)cc3)cc2)cc1 ({pTerphenylCO(4''-OnC5H11)}-[AllylGly]T[Hyp][hTyr][Orn][Hyp][AllylGly]-Ethylenediamine; staple (Z) 1-7)
Activity (Candida albicans [1]): Dose-dependent effect | MIC (Candida albicans [1]): > 100 µg/mL

Structure (SMILES): CCCCCOc1ccc(-c2ccc(-c3ccc(C(=O)N[C@H]4C/C=C\C[C@@H](C(=O)NN)NC(=O)[C@@H]5C[C@@H](O)CN5C(=O)[C@H](CCCN)NC(=O)[C@H](CCc5ccc(O)cc5)NC(=O)[C@@H]5C[C@@H](O)CN5C(=O)[C@H]([C@@H](C)O)NC4=O)cc3)cc2)cc1 ({pTerphenylCO(4''-OnC5H11)}-[AllylGly]T[Hyp][hTyr][Orn][Hyp][AllylGly]-NHNH2; staple (Z) 1-7)
Activity (Candida albicans [1]): Dose-dependent effect | MIC (Candida albicans [1]): > 100 µg/mL

Structure (SMILES): CCCCCOc1ccc(-c2ccc(-c3ccc(C(=O)N[C@H]4C/C=C\C[C@@H](C(=O)O)NC(=O)[C@@H]5C[C@@H](O)CN5C(=O)[C@H](CCCN)NC(=O)[C@H](CCc5ccc(O)cc5)NC(=O)[C@@H]5C[C@@H](O)CN5C(=O)[C@H]([C@@H](C)O)NC4=O)cc3)cc2)cc1 ({pTerphenylCO(4''-OnC5H11)}-[AllylGly]T[Hyp][hTyr][Orn][Hyp][AllylGly]-OH; staple (Z) 1-7)
Activity (Candida albicans [3]): Active | Activity (Candida albicans [4]): Active | Activity (Candida albicans [5]): Active | Activity (Candida albicans [6]): Active | Activity (Candida albicans [1]): Dose-dependent effect | MIC (Candida albicans [1]): > 100 µg/mL

Structure (SMILES): CCCCCOc1ccc(-c2ccc(-c3ccc(C(=O)N[C@H]4C/C=C\C[C@@H](C(=O)OC)NC(=O)[C@@H]5C[C@@H](O)CN5C(=O)[C@H](CCCN)NC(=O)[C@H](CCc5ccc(O)cc5)NC(=O)[C@@H]5C[C@@H](O)CN5C(=O)[C@H]([C@@H](C)O)NC4=O)cc3)cc2)cc1 ({pTerphenylCO(4''-OnC5H11)}-[AllylGly]T[Hyp][hTyr][Orn][Hyp][AllylGly]-OMe; staple (Z) 1-7)
MIC (Candida albicans [1]): > 100 µg/mL

More lines, main results first:

MIC (Candida albicans [1]): > 100 µg/mL
Structure (SMILES): CCCCCCCCCCCCCCCC(=O)N[C@H]1CCCC[C@@H](C(N)=O)NC(=O)[C@@H]2C[C@@H](O)CN2C(=O)[C@H](CCCN)NC(=O)[C@H](CCc2ccc(O)cc2)NC(=O)[C@@H]2C[C@@H](O)CN2C(=O)[C@H]([C@@H](C)O)NC1=O

MIC (Candida albicans [1]): > 100 µg/mL
Structure (SMILES): CCCCCCCCCCCCCCCC(=O)N[C@H]1CCCC[C@@H](C(=O)O)NC(=O)[C@@H]2C[C@@H](O)CN2C(=O)[C@H](CCCN)NC(=O)[C@H](CCc2ccc(O)cc2)NC(=O)[C@@H]2C[C@@H](O)CN2C(=O)[C@H]([C@@H](C)O)NC1=O

MIC (Candida albicans [1]): 25 µg/mL (≈ 26.1 µM)
Structure (SMILES): CCCCCCCCCCCCCCCC(=O)N[C@H]1CCCNC(=O)[C@@H]2C[C@@H](O)CN2C(=O)[C@H]([C@@H](C)O)NC(=O)[C@H](CCc2ccc(O)cc2)NC(=O)[C@@H]2C[C@@H](O)CN2C(=O)[C@H]([C@@H](C)O)NC1=O (Palmitoyl-[Orn]T[Hyp][hTyr]T[Hyp]; lactam 1-C)
Activity (Pichia kudriavzevii): Active | Activity (Candida parapsilosis): Active | Activity (Nakaseomyces glabratus): Active | Activity (Candida dubliniensis): Active | Activity (Candida albicans [2]): Active | Activity (Candida tropicalis): Active

MIC (Candida albicans [1]): 4.38 µg/mL (≈ 4.51 µM)
Structure (SMILES): CCCCCCCCCCCCCCCC(=O)N[C@H]1CCCNC(=O)[C@@H]2C[C@@H](O)CN2C(=O)[C@H](CCCN)NC(=O)[C@H](CCc2ccc(O)cc2)NC(=O)[C@@H]2C[C@@H](O)CN2C(=O)[C@H]([C@@H](C)O)NC1=O (Palmitoyl-[Orn]T[Hyp][hTyr][Orn][Hyp]; lactam 1-C)
Activity (Pichia kudriavzevii): Active | Activity (Candida parapsilosis): Active | Activity (Nakaseomyces glabratus): Active | Activity (Candida dubliniensis): Active | Activity (Candida albicans [2]): Active | Activity (Candida tropicalis): Active

MIC (Candida albicans [1]): 0.47 µg/mL (≈ 0.442 µM)
Structure (SMILES): CCCCCOc1ccc(-c2ccc(-c3ccc(C(=O)N[C@H]4CCCNC(=O)[C@@H]5C[C@@H](O)CN5C(=O)[C@H]([C@@H](C)O)NC(=O)[C@H](CCc5ccc(O)cc5)NC(=O)[C@@H]5C[C@@H](O)CN5C(=O)[C@H]([C@@H](C)O)NC4=O)cc3)cc2)cc1 ({pTerphenylCO(4''-OnC5H11)}-[Orn]T[Hyp][hTyr]T[Hyp]; lactam 1-C)
Activity (Pichia kudriavzevii): Active | Activity (Candida parapsilosis): Active | Activity (Nakaseomyces glabratus): Active | Activity (Candida dubliniensis): Active | Activity (Candida albicans [2]): Active | Activity (Candida tropicalis): Active

MIC (Candida albicans [1]): 0.14 µg/mL (≈ 0.13 µM)
Structure (SMILES): CCCCCOc1ccc(-c2ccc(-c3ccc(C(=O)N[C@H]4CCCNC(=O)[C@@H]5C[C@@H](O)CN5C(=O)[C@H](CCCN)NC(=O)[C@H](CCc5ccc(O)cc5)NC(=O)[C@@H]5C[C@@H](O)CN5C(=O)[C@H]([C@@H](C)O)NC4=O)cc3)cc2)cc1 ({pTerphenylCO(4''-OnC5H11)}-[Orn]T[Hyp][hTyr][Orn][Hyp]; lactam 1-C)
Activity (Pichia kudriavzevii): Active | Activity (Candida parapsilosis): Active | Activity (Nakaseomyces glabratus): Active | Activity (Candida dubliniensis): Active | Activity (Candida albicans [2]): Active | Activity (Candida tropicalis): Active

MIC (Candida albicans [1]): 0.025 µg/mL (≈ 0.0229 µM)
Structure (SMILES): CC[C@H](C)C[C@H](C)CCCCCCCCC(=O)N[C@H]1C[C@@H](O)[C@@H](NCCN)NC(=O)[C@@H]2[C@@H](O)CCN2C(=O)[C@H]([C@H](O)CCN)NC(=O)[C@H]([C@H](O)[C@@H](O)c2ccc(O)cc2)NC(=O)[C@@H]2C[C@@H](O)CN2C(=O)[C@H]([C@@H](C)O)NC1=O [CASPOFUNGIN]
